Measurements reported in publication PMC13031150 (Acta Pharmaceutica Sinica. B, 2025).

Key:
[1] = system: KBM5-T315I-PGK1-KD, PGK1-OE and PGK1-T378P cells; assay: CCK-8 cell viability in PGK1-modified KBM5-T315I cells; format: cell-based, human; details: KBM5-T315I-PGK1-KD versus KBM5-T315I, 24 h
In short: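 KBM5-T315I lines were empty-vector (NC), PGK1-overexpressing (OE), shPGK1 knockdown (KD), or KD re-transfected with PGK1-WT or PGK1-T378P cDNA. […] WT, OE, KD and T378P cells received test compound 0–80 μmol/L for […]. Viability was read by CCK-8; SEM, n = 3.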

KBM5-T315I cells [2] = assay: CCK-8 cell viability assay, including SynergyFinder synergy analysis; format: cell-based, human
In short: (§1)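 Viability was read by CCK-8. […] A second test compound, 0–80 μmol/L alone or with a TKI, was given for 12 h. δ-scores came from SynergyFinder: >10 synergy, <−10 antagonism. SEM, n = 3.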

VCP-KD-KBM5-T315I cells = assay: CCK-8 cell viability with synergy analysis in VCP-knockdown cells; format: cell-based, human; details: NG52 combined with imatinib, 24 h
In short: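 Viability was read by CCK-8, and δ-scores were computed in SynergyFinder (>10 synergy, <−10 antagonism).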

[3] = system: VCP phosphorylation in KBM5-T315I cells; assay: VCP phosphorylation in cells; format: cell-based, human; details: 50 μmol/L NG52, 24 h
In short: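 KBM5-T315I cells were treated 24 h with test compound. Lysates were immunoprecipitated with anti-VCP antibody and immunoblotted with a pan-phospho-Ser/Thr antibody.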

KBM5-T315I cells [4] = assay: Autophagy readouts; format: cell-based, human
KBM5 cells = assay: CCK-8 cell viability assay, including SynergyFinder synergy analysis; format: cell-based, human; details: NG52 combined with imatinib, KBM5, 24 h, CCK-8, SynergyFinder
In short: as §1

KBM5-T315I cells [5] = assay: LDH / lactate production; format: cell-based, human; details: NG52 6.25–50 μmol/L, 24 h
BCR-ABL = BCR-ABL protein level by Western blot; format: cell-based, human; details: KBM5-T315I, NG52 0–50 μmol/L, 24 h, dose-dependent
KBM5-T315I xenograft = assay: Subcutaneous KBM5-T315I xenograft in NOD/SCID mice; format: in vivo, mouse; details: CPU-216 20 mg/kg, NG52 100 mg/kg
[6] = system: KBM5-T315I cells-bearing NOD/SCID mice; assay: Tail-vein KBM5-T315I leukemia model in NOD/SCID mice; format: in vivo, mouse; details: single agent: imatinib 100 mg/kg, CPU-216 20 mg/kg
In short: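 Female NOD/SCID mice aged 4–6 weeks received sublethal irradiation (1.8 Gy), then KBM5-T315I cells by tail vein within 24 h. After 7 days of engraftment, dosing was on alternate days for 4 weeks, with saline as vehicle. Peripheral-blood human CD45⁺ cells were measured by flow cytometry, along with spleen weight and Kaplan–Meier survival. SEM, n ≥ 3.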

[7] = KBM5-T315I, Western blot, NG52 dose-dependent, CPU-216 0–6 μmol/L, 0–12 h

Cc1ccc(C(=O)Nc2ccc(CN3CCN(C)CC3)c(C(F)(F)F)c2)cc1C#Cc1cnc2cccnn12 [ponatinib]
Sensitivity of PGK1-knockdown cells to the TKI [1]: increased sensitivity

CC1=C(CSC(=S)N2CCCCC2)C(=O)c2ccccc2C1=O [PKM2-IN-1]
Effect on proliferation (KBM5-T315I cells [2]; 3 μmol/L, 24 h, CCK-8, KBM5-T315I): did not affect | Synergy score (KBM5-T315I cells [2]; PKM2-IN-1 combined with imatinib, KBM5-T315I): −4.49

CC(C)n1cnc2c(Nc3cccc(Cl)c3)nc(NCCO)nc21 [NG52]
Inhibitory effect on cell viability, KBM5-T315I versus KBM5 (KBM5-T315I cells [2]; 0–400 μmol/L, 24 h, CCK-8): better inhibitory effect on KBM5-T315I | Synergy score (KBM5-T315I cells [2]; NG52 combined with imatinib, KBM5-T315I pretreated with 3 μmol/L PKM2-IN-1): 15.16 | Synergy score (δ-score) (KBM5-T315I cells [2]; NG52 combined with imatinib, NC (empty vector control) KBM5-T315I cells, 24 h): 15.66 | Synergy score (δ-score) (KBM5-T315I cells [2]; NG52 combined with ponatinib, KBM5-T315I, 24 h, CCK-8, SynergyFinder): 10.11 | Synergy score (δ-score) (VCP-KD-KBM5-T315I cells): 7.57 | VCP phosphorylation levels [3]: reduction | Formation of LC3 puncta (KBM5-T315I cells [4]; KBM5-T315I transfected with GFP-LC3B): promote | Beclin 1 ubiquitination (KBM5-T315I cells [4]; KBM5-T315I, NG52 50 μmol/L with 10 μmol/L MG132, 24 h): decreased | Beclin 1 expression and LC3B-II/LC3B-I ratio (KBM5-T315I cells [4]; [7]): increased | SQSTM1 expression (KBM5-T315I cells [4]; [7]): reducing | Autophagic vesicles (transmission electron microscopy) (KBM5-T315I cells [4]; KBM5-T315I, NG52 50 μmol/L, CPU-216 6 μmol/L): marked increase | Synergy score (δ-score) (KBM5 cells): −7.32 | Effect on LDH levels (KBM5-T315I cells [5]): no significant effect | BCR-ABL expression (BCR-ABL): reduced | LC3B-II expression in tumor (immunofluorescence) (KBM5-T315I xenograft; imatinib 100 mg/kg): increased | SQSTM1 expression in tumor (immunofluorescence) (KBM5-T315I xenograft; imatinib 100 mg/kg): decreased | Tumor proliferation (Ki-67 staining) (KBM5-T315I xenograft; imatinib 100 mg/kg): significantly reduced | Tumor volume (KBM5-T315I xenograft; intragastric every 48 h, 21 days): reduce

Cc1ccc(NC(=O)c2ccc(CN3CCN(C)CC3)cc2)cc1Nc1nccc(-c2cccnc2)n1 [imatinib]
Sensitivity of PGK1-knockdown cells to the TKI [1]: increased sensitivity | Reduction of proportion of cells in the blood (HuCD45) [6]: less pronounced | Splenomegaly [6]: alleviated
